≈ marks a conversion by molar mass, not a printed value.
Tests used:
Format in all cases: functional
Mus musculus [1] = species: Mus musculus; assay: Half-maximal response in vitro using peritoneal exudate cells from Propionibacterium acnes-primed mice; settings: read-out: ED50 (the source's name)
Mus musculus [2] = species: Mus musculus; assay: Ability to enhance antibody response to tetanus toxoid vaccine, total Immunoglobulin (Ig)
Outline: (§1)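 Mice were immunized with tetanus toxoid in an oil-water emulsion with test article, then boosted 21 days after the primary dose. Serum was taken 14 days after the second injection and assayed by ELISA. Values are test titers divided by the titer of controls given oil-water vehicle with tetanus toxoid only.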

Mus musculus [3] = species: Mus musculus; assay: Ability to enhance antibody response to tetanus toxoid vaccine, IgG1; outline: as §1
Mus musculus [4] = species: Mus musculus; assay: Percent of cytotoxicity was determined for augment vaccine-induced CTL's against EG.7-ova target cells in two separate murine models
Outline: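 C57BL/6 (H-2b) mice, 6 per group, were immunized on days 0 and 14 with a 2.5% oil-water emulsion containing 25 µg ovalbumin plus test article. On day 21, spleens were tested for ovalbumin-specific CTL against 51Cr-labeled E.G7-ova target cells, an ovalbumin-transfected line. Read-out was percent specific lysis.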

Mus musculus [5] = species: Mus musculus; assay: Ability to enhance antibody response to tetanus toxoid vaccine, IgG2a; outline: as §1
Mus musculus [6] = species: Mus musculus; assay: Ability to enhance antibody response to tetanus toxoid vaccine, IgG2b; outline: as §1
Oryctolagus cuniculus = species: Oryctolagus cuniculus; assay: Minimum pyrogenic dose was determined for Febrile response in a standard 3-rabbit USP pyrogen test by injecting compound in the marginal ear vein
Outline: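 Test article dissolved in EtOH, then diluted with D5W to the desired concentrations just before injection. The minimal pyrogenic dose is the dose at which the summed temperature rise over the three rabbits reaches at least 1.2 °C.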

Homo sapiens [7] = species: Homo sapiens; assay: Relative ex vivo induction of TNF-alpha in human whole blood stimulated with 10 ug/mL
Outline: (§2)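 Human whole blood was stimulated with sample, and cell-associated TNF-α and IL-1β were measured by sandwich ELISA. Relative induction below 0.05 was scored as not detected.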

Homo sapiens [8] = species: Homo sapiens; assay: Relative ex vivo induction of IL1-beta in human whole blood stimulated with 10 ug/mL; outline: as §2

Row | Structure (SMILES) | EC50 (Mus musculus [1]) [ng/mL] | Response (Mus musculus [2]) | Response (Mus musculus [3]) | Cytotoxicity (Mus musculus [4]) [%] | Response (Mus musculus [5]) | Response (Mus musculus [6]) | Dose (Oryctolagus cuniculus) [µg/kg] | Cytokine induction (Homo sapiens [7]) | Cytokine induction (Homo sapiens [8])
1 | CCCCCCCCCCCCCC(=O)O[C@H](CCCCCCCCCCC)CC(=O)N[C@@H](CO)CO[C@@H]1OC(CO)[C@H](OP(=O)(O)O)C(OC(=O)C[C@@H](CCCCCCCCCCC)OC(=O)CCCCCCCCCCCCC)[C@@H]1NC(=O)C[C@@H](CCCCCCCCCCC)OC(=O)CCCCCCCCCCCCC (some centres undefined) | 150 (≈ 91.3 nM) | 4 | 3.4 | 34 | 3.8 | 2.4 | >10 | – | –
2 | CCCCCCCCCCC[C@H](CC(=O)N[C@H](CO[C@@H]1OC(CO)[C@H](OP(=O)(O)O)C(OC(=O)C[C@@H](CCCCCCCCCCC)OC(=O)CCCCCCCCC)[C@@H]1NC(=O)C[C@@H](CCCCCCCCCCC)OC(=O)CCCCCCCCC)C(=O)O)OC(=O)CCCCCCCCC (some centres undefined) | 0.3 (≈ 0.202 nM) | – | – | – | – | – | <2.5 | 1.5 | 0.6
3 | CCCCCCCCCCCCCC(=O)O[C@H](CCCCCCCCCCC)CC(=O)N[C@H](CO)CO[C@@H]1OC(CO)[C@H](OP(=O)(O)O)C(OC(=O)C[C@@H](CCCCCCCCCCC)OC(=O)CCCCCCCCCCCCC)[C@@H]1NC(=O)C[C@@H](CCCCCCCCCCC)OC(=O)CCCCCCCCCCCCC (some centres undefined) | 9 (≈ 5.48 nM) | 3.8 | 2.2 | 21 | 4.3 | 1.6 | 10 | 3.5 | 4.9
4 | CCCCCCCCCCC[C@H](CC(=O)N[C@@H](CO[C@@H]1OC(CO)[C@H](OP(=O)(O)O)C(OC(=O)C[C@@H](CCCCCCCCCCC)OC(=O)CCCCCCCCC)[C@@H]1NC(=O)C[C@@H](CCCCCCCCCCC)OC(=O)CCCCCCCCC)C(=O)O)OC(=O)CCCCCCCCC (some centres undefined) | 0.06 (≈ 0.0403 nM) | 18.9 | 4.2 | 58 | 6.8 | 2.8 | <0.06 | >6 | 23
5 | CCCCCCCCCCCCCCCC(=O)O[C@H](CCCCCCCCCCC)CC(=O)N[C@H]1[C@@H](O)[C@H](O)[C@H](CO[C@@H]2O[C@@H](CO)[C@@H](OP(=O)(O)O)[C@H](OC(=O)C[C@@H](CCCCCCCCCCC)OC(=O)CCCCCCCCCCCCC)[C@@H]2NC(=O)C[C@@H](CCCCCCCCCCC)OC(=O)CCCCCCCCCCC)O[C@H]1O | 14 (≈ 8.09 nM) | – | – | 31 | – | – | 10 | 1.2 | 0.7
6 | CCCCCCCCCCC[C@H](CC(=O)NCCO[C@@H]1OC(CO)[C@H](OP(=O)(O)O)C(OC(=O)C[C@@H](CCCCCCCCCCC)OC(=O)CCCCCCCCC)[C@@H]1NC(=O)C[C@@H](CCCCCCCCCCC)OC(=O)CCCCCCCCC)OC(=O)CCCCCCCCC (some centres undefined) | 0.5 (≈ 0.346 nM) | – | – | 36 | – | – | 10 | 1.3 | 1.9
7 | CCCCCCCCCCCCCC(=O)O[C@H](CCCCCCCCCCC)CC(=O)NC(CO[C@@H]1OC(CO)[C@H](OP(=O)(O)O)C(OC(=O)C[C@@H](CCCCCCCCCCC)OC(=O)CCCCCCCCCCCCC)[C@@H]1NC(=O)C[C@@H](CCCCCCCCCCC)OC(=O)CCCCCCCCCCCCC)C(=O)O (some centres undefined) | 3 (≈ 1.81 nM) | 3.6 | 1.9 | 14 | 2.1 | 0.9 | 0.6 | 1.7 | 4.8
8 | CCCCCCCCCCC[C@H](CC(=O)NC(CO[C@@H]1OC(CO)[C@H](OP(=O)(O)O)C(OC(=O)C[C@@H](CCCCCCCCCCC)OC(=O)CCCCC)[C@@H]1NC(=O)C[C@@H](CCCCCCCCCCC)OC(=O)CCCCC)C(=O)O)OC(=O)CCCCC (some centres undefined) | > 10000 | 1.1 | 1.3 | – | 0.3 | 0.9 | <2.5 | – | –
9 | CCCCCCCCCCC[C@H](CC(=O)NC(CO[C@@H]1OC(CO)[C@H](OP(=O)(O)O)C(OC(=O)C[C@@H](CCCCCCCCCCC)OC(=O)CCCCC)[C@@H]1NC(=O)C[C@@H](CCCCCCCCCCC)OC(=O)CCCCC)C(N)=O)OC(=O)CCCCC (some centres undefined) | > 10000 | – | – | – | – | – | >10 | – | –
10 | CCCCCCCCCCCCCC(=O)O[C@H](CCCCCCCCCCC)CC(=O)NC(CO[C@@H]1OC(CO)[C@H](OP(=O)(O)O)C(OC(=O)C[C@@H](CCCCCCCCCCC)OC(=O)CCCCCCCCCCCCC)[C@@H]1NC(=O)C[C@@H](CCCCCCCCCCC)OC(=O)CCCCCCCCCCCCC)C(=O)OC (some centres undefined) | 67 (≈ 40.1 nM) | – | – | – | – | – | 10 | 1.1 | 1.1
11 | CCCCCCCCCCC[C@H](CC(=O)NCCO[C@@H]1OC(CO)[C@H](OP(=O)(O)O)C(OC(=O)C[C@@H](CCCCCCCCCCC)OC(=O)CCCCC)[C@@H]1NC(=O)C[C@@H](CCCCCCCCCCC)OC(=O)CCCCC)OC(=O)CCCCC (some centres undefined) | > 10000 | – | – | – | – | – | 10 | – | –
12 | CCCCCCCCCCCC(=O)O[C@H](CCCCCCCCCCC)CC(=O)NC(CO[C@@H]1OC(CO)[C@H](OP(=O)(O)O)C(OC(=O)C[C@@H](CCCCCCCCCCC)OC(=O)CCCCCCCCCCC)[C@@H]1NC(=O)C[C@@H](CCCCCCCCCCC)OC(=O)CCCCCCCCCCC)C(=O)O (some centres undefined) | 0.9 (≈ 0.572 nM) | – | – | – | – | – | <2.5 | 3.6 | 2
13 | CCCCCCCCCCCCCC(=O)O[C@H](CCCCCCCCCCC)CC(=O)NC(CO[C@@H]1OC(CO)[C@H](OP(=O)(O)O)C(OC(=O)C[C@@H](CCCCCCCCCCC)OC(=O)CCCCCCCCCCCCC)[C@@H]1NC(=O)C[C@@H](CCCCCCCCCCC)OC(=O)CCCCCCCCCCCCC)C(N)=O (some centres undefined) | 20 (≈ 12.1 nM) | – | – | – | – | – | 10 | 1.1 | 0.9
14 | CCCCCCCCCCCCCC(=O)O[C@H](CCCCCCCCCCC)CC(=O)NCCO[C@@H]1OC(CO)[C@H](OP(=O)(O)O)C(OC(=O)C[C@@H](CCCCCCCCCCC)OC(=O)CCCCCCCCCCCCC)[C@@H]1NC(=O)C[C@@H](CCCCCCCCCCC)OC(=O)CCCCCCCCCCCCC (some centres undefined) | 100 (≈ 62 nM) | – | – | 59 | – | – | 10 | 0.3 | 0.3
15 | CCCCCCCCCCCCCC(=O)O[C@H](CCCCCCCCCCC)CC(=O)NCCCCCCCCO[C@@H]1OC(CO)[C@H](OP(=O)(O)O)C(OC(=O)C[C@@H](CCCCCCCCCCC)OC(=O)CCCCCCCCCCCCC)[C@@H]1NC(=O)C[C@@H](CCCCCCCCCCC)OC(=O)CCCCCCCCCCCCC (some centres undefined) | > 10000 | – | – | – | – | – | >10 | – | –
16 | CCCCCCCCCCC[C@H](CC(=O)NC(CO[C@@H]1OC(CO)[C@H](OP(=O)(O)O)C(OC(=O)C[C@@H](CCCCCCCCCCC)OC(=O)CCCCCCC)[C@@H]1NC(=O)C[C@@H](CCCCCCCCCCC)OC(=O)CCCCCCC)C(=O)O)OC(=O)CCCCCCC (some centres undefined) | 33 (≈ 23.5 nM) | – | – | – | – | – | <2.5 | – | –
17 | CCCCCCCCCCCCCC(=O)O[C@H](CCCCCCCCCCC)CC(=O)NCCCCCCO[C@@H]1OC(CO)[C@H](OP(=O)(O)O)C(OC(=O)C[C@@H](CCCCCCCCCCC)OC(=O)CCCCCCCCCCCCC)[C@@H]1NC(=O)C[C@@H](CCCCCCCCCCC)OC(=O)CCCCCCCCCCCCC (some centres undefined) | 160 (≈ 95.9 nM) | – | – | – | – | – | >10 | – | –
18 | CCCCCCCCCCCCCC(=O)O[C@H](CCCCCCCCCCC)CC(=O)NCCCO[C@@H]1OC(CO)[C@H](OP(=O)(O)O)C(OC(=O)C[C@@H](CCCCCCCCCCC)OC(=O)CCCCCCCCCCCCC)[C@@H]1NC(=O)C[C@@H](CCCCCCCCCCC)OC(=O)CCCCCCCCCCCCC (some centres undefined) | 8 (≈ 4.92 nM) | 4.7 | 2.2 | 38 | 5.8 | 6.1 | 10 | 2.3 | 3.5
19 | CCCCCCCCCCC[C@H](CC(=O)NC(CO[C@@H]1OC(CO)[C@H](OP(=O)(O)O)C(OC(=O)C[C@@H](CCCCCCCCCCC)OC(=O)CCCCCCCCC)[C@@H]1NC(=O)C[C@@H](CCCCCCCCCCC)OC(=O)CCCCCCCCC)C(N)=O)OC(=O)CCCCCCCCC (some centres undefined) | 0.3 (≈ 0.202 nM) | 8.9 | 2.6 | 65 | 1.7 | 3.3 | 10 | 3.5 | 6.2
20 | CCCCCCCCCCCCCC(=O)O[C@H](CCCCCCCCCCC)CC(=O)NCCCCO[C@@H]1OC(CO)[C@H](OP(=O)(O)O)C(OC(=O)C[C@@H](CCCCCCCCCCC)OC(=O)CCCCCCCCCCCCC)[C@@H]1NC(=O)C[C@@H](CCCCCCCCCCC)OC(=O)CCCCCCCCCCCCC (some centres undefined) | 51 (≈ 31.1 nM) | – | – | 58 | – | – | 10 | 1 | 0.3

Source: ChEMBL document CHEMBL1131828, “Synthesis and biological evaluation of a new class of vaccine adjuvants: aminoalkyl glucosaminide 4-phosphates (AGPs)” (1999)
